PMC4394037 (Journal of molecular biology, 2014)

target: Bcl-xL (Homo sapiens, UniProt Q07817); format: binding; settings: global SORTCERY ranks re-indexed from 1 to 19 for the 19 chosen sequences
How it was run: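 Incubated with Myc-tagged Bcl-xL in 50 mM Tris, 100 mM NaCl, pH 8.0, 1 mg/ml BSA for 2 h at room temperature. Stained with anti-HA/anti-Myc, then APC/PE secondaries, at 4 °C. Sorted into 12 gates and deep-sequenced (Phred >0.95). Global ranking optimised by Monte Carlo, with bootstrap uncertainty.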

Bcl-xL, sequence (Q07817 whole entry): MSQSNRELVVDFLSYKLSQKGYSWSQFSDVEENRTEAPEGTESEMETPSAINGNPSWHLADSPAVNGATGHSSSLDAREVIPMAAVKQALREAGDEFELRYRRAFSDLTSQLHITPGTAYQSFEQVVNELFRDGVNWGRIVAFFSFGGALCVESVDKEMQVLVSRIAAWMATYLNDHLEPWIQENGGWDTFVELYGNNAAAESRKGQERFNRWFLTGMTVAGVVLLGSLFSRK

Row | Sequence | reindexed ranking
1 | AAQELRRYGDEY | 8
2 | FGAQLGRVASDF | 14
3 | IGAQFGRFADDF | 5
4 | IGAQLRRMADDV | 7
5 | VAQELRRIGDEV | 9
6 | VGAQLRRIADDV | 1
7 | YAQEIGRNGDEF | 16
8 | YGAQLDRYAQDF | 10

Now from value to sequence:

Row | reindexed ranking | Sequence
9 | 12 | AGAQLHRFADDY
10 | 6 | FGAQLNRIAEDF
11 | 4 | VAQELRRYGDEY
12 | 17 | VGAQFHRFANDF
13 | 13 | YAQELQRYGDET
